Assay results from ChEMBL document CHEMBL4513216, “Probing the Open Global Health Chemical Diversity Library for Multistage-Active Starting Points for Next-Generation Antimalarials” (ACS Infect Dis, 2020).

Assay: Toxicity liver stage against HepG2, at 10uM
Assay type: cell-based
Parameters: test concentration 10 uM, cell line HepG2-A16-CD81EGFP
Settings: human, HepG2-A16-CD81EGFP cells; read-out: INHIBITION
In short: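 Uninfected HepG2-A16-CD81EGFP cells, 3 × 10^3 per well, 1536-well, plated on prespotted compound at 10 μM final, parasite-free screening media added to match infected plates; puromycin 10 μM positive, DMSO 0.5% negative; run in parallel with 48 h PbLuc assay at 37 °C, 5% CO2; viability by CellTiter-Glo luminescence, normalized to controls.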

| SMILES | cytotoxicity at 10 µM [%] |
| --- | --- |
| CS(=O)(=O)N1CCN(C(=O)CN2CCCc3c(F)cc(F)cc32)CC1 | -1.52 |
| Cc1nc(C)c(CN2CCOC[C@H](Oc3cnccn3)C2)s1 | -5.33 |
| CN1CCN2C(=O)N(C3CCOCC3)C[C@H]2C1 | 0.523 |
| CC(=O)N1CCN(CCNC(=O)c2nc3ccccc3c(=O)[nH]2)CC1 | 6.45 |
| O=C(Cc1ccc(Cl)s1)Nc1ccc2c(c1)C(=O)NC2=O | -7.19 |
| CCN1CCNC(=O)C12CCN(S(=O)(=O)c1ccccc1)CC2 | 0.464 |
| CC(=O)N1CCC2(CC1)CN(C(=O)c1cccc3[nH]ccc13)CCO2 | -149 |
| CCCc1cc(C(=O)Nc2nc(SC)ns2)n(C)n1 | 8.49 |
| O=C(c1cc2c(s1)CCC2)N1CCCC(c2cnccn2)C1 (stereo not drawn) | -1.67 |
| CCc1c(C)noc1-c1cnc(NC2CC2)nc1-c1cnc(C)cn1 | -29 |
| Brc1cccc(-c2noc(C3COCCO3)n2)c1 (stereo not drawn) | 8.71 |
| CCOc1ccc(NC(=O)c2cccc(OC)c2OC)cc1 | 1.64 |
| Cc1csc(-c2ccc(NC(=O)N3CCOCC3)cc2)n1 | -9.2 |
| CCN(CC(C)C#N)C(=O)c1cccc(COc2ccc(C)nc2)c1 (stereo not drawn) | 5.8 |
| CC(=O)Nc1cc(-c2cccc(F)c2F)n[nH]1 | -0.305 |
| NC(=O)C1Cc2ccccc2CN1CCC(=O)N1CCc2ccccc21 (stereo not drawn) | -4.23 |
| Cn1cc(N2CCN(c3ccc(C#N)cc3F)CC2=O)cn1 | -2.14 |
| NC(=O)NC1(C(=O)N2CCc3c(Cl)cccc3C2)CCCCC1 | -3.45 |
| CC(C)(C)NC(=O)c1cnc2n1CCCC2 | -3.32 |
| O=C(c1csnn1)N1CCc2ccccc21 | 5.35 |
| CCC(CC)(CNC(=O)OC(C)(C)C)NC(=O)C1CC1 | -0.708 |
| Cc1cnn(CCNC(C)C(=O)Nc2ccc(Cl)cn2)c1 (stereo not drawn) | 0.858 |
| Cc1cnn(CCNCC(=O)Nc2ccc(Cl)cn2)c1 | 1.93 |

| SMILES | cytotoxicity at 10 µM [%] |
| --- | --- |
| Cc1ocnc1C(=O)Nc1ccc(-c2nnc(N(C)C)o2)cc1 | 5.49 |
| O=C(c1coc(-c2ccccc2)n1)N1CCCCC1 | 11.2 |
| N#Cc1cccc(OCc2ccoc2C(=O)N2CCCCC2)c1 | -6.57 |
| CCN(Cc1ccco1)C(C)c1nc(C)no1 (stereo not drawn) | -10.1 |
| COc1ccnc(NC(Cc2ccccc2)C(N)=O)n1 (stereo not drawn) | 20.7 |
| CSCc1cc(F)ccc1CNC(=O)N1CCCC1 | 5.58 |
| Cc1noc(C)c1C(=O)NCCN1CCN(c2ccccc2)CC1 | -10.8 |
| CCc1nc(CCNC(=O)NC2CCSCC2)cs1 | -5.55 |
| CCn1cnnc1C1CCN(C(=O)CC(C)n2cccc2)CC1 (stereo not drawn) | -1.49 |
| Cc1ccccc1-n1cnnc1SCC(=O)NCC1CCCO1 (stereo not drawn) | -1.15 |
| CCC(C)NC(=O)c1ccc(CNC(=O)CC(C)(C)C)cc1 (stereo not drawn) | 10 |
| CCCNC(=O)CNc1cc(C(=O)NCC(F)(F)F)cc(F)c1C | 10 |
| CCc1nsc(N2CCN(CC(=O)Nc3c(C)n[nH]c3C)CC2)n1 | -3.63 |
| CCC1CN(Cc2c(O)ccc3oc4c(c23)CCCC4)CCO1 (stereo not drawn) | 2.03 |
| O=C(CCNc1ncccn1)NCc1cccc(OC(F)F)c1 | -1.75 |
| Cc1nn(C)c(N2CCOCC2)c1CNCC1CCS(=O)(=O)C1 (stereo not drawn) | -2.09 |
| CCCOc1cccc(NC(=O)NC2CCc3nc(C)nn3C2)c1 (stereo not drawn) | -1.65 |
| N#Cc1cccc(CNC(=O)C2=NN(c3ccccc3)C(=O)CN2)c1 | -3.44 |
| Cc1cc(C)n(-c2ccc(N3CCC4(CC3)OCCO4)nc2)n1 | -4.84 |
| O=C(CSc1ccc2c(c1)OCCO2)NS(=O)(=O)c1cccs1 | -3.13 |
| NC(=O)CN1CCCN(C(=O)c2ccn(-c3ccc(F)cc3)n2)CC1 | -5.69 |
| O=C(CSc1ccc2c(c1)OCCO2)NS(=O)(=O)c1cccnc1 | -5.72 |
| O=C(CSc1ccc2c(c1)OCCO2)NS(=O)(=O)c1ccccc1 | -2.56 |

| SMILES | cytotoxicity at 10 µM [%] |
| --- | --- |
| COc1cc(NC(=O)c2cscn2)ncn1 | 3.12 |
| CC1CCCN(C(=O)CCNS(=O)(=O)c2cccnc2)C1 (stereo not drawn) | -11 |
| COc1ccc(NC(=O)CSc2nc(C)c(C)c(C)c2C#N)cn1 | -0.82 |
| CCN1CCN(CCC(=O)NC2CC(c3cccc(Cl)c3)C2)CC1 (stereo not drawn) | -7.37 |
| CCc1nc(C2CCCN(c3ncccn3)C2)no1 (stereo not drawn) | -0.996 |
| COCCN1CCN(CC(=O)N(C)Cc2ccc(F)cc2)CC1C (stereo not drawn) | -145 |
| CN(C)C(=O)c1csc(-c2ccoc2)n1 | -1.13 |
| OCC1(CNC2CCc3cc4c(cc32)OCCO4)CC1 (stereo not drawn) | -3.37 |
| Cc1sc2nc(SC(C)c3nc(C(C)(C)C)no3)nc(N)c2c1C (stereo not drawn) | -1.13 |
| CC(C)N(C(=O)c1csc(-c2ccoc2)n1)C1CCOCC1 | -1.18 |
| Cc1n[nH]c(C2CN(Cc3ncc(C(C)C)o3)CCO2)n1 (stereo not drawn) | -6.32 |
| CN(CC1CCC1)C(=O)c1ccc(-c2nc(C3CC3)n[nH]2)cc1 | -3.26 |
| O=C(CC1CCCO1)Nc1ccc2c(ccn2CCN2CCOCC2)c1 (stereo not drawn) | 2.55 |
| Cc1cc(CS(=O)(=O)NCC2CCCCC2)on1 | -18.7 |
| O=C(c1ccnc(NC2CC2)c1)N1CCCC1c1cccc(Br)c1 (stereo not drawn) | -6.58 |
| CN(CCc1cccs1)C(=O)Nc1cccc(S(C)(=O)=O)c1 | -8.77 |
| CC(C)C(C)(O)CNC(=O)Nc1ccccn1 (stereo not drawn) | 4.77 |
| CCCC(Cn1cnc(-c2ccccc2)c1-c1cncn1CC)N(C)C (stereo not drawn) | 7.59 |
| c1cc(-c2cc(C3CCN(Cc4cncnc4)C3)ccn2)ccn1 (stereo not drawn) | -0.969 |
| CSCCC(=O)N1CCc2c(ncnc2N2CCOCC2)C1 | -4.88 |
| CN1CCN(CCn2cnc3c(F)cccc3c2=O)CC1 | -1.67 |
| O=C(c1cnccn1)N1CCCC(Cn2cc(C3CC3)nn2)C1 (stereo not drawn) | -5.9 |
| Cc1cc(C(=O)NCCc2cn3nc(C)sc3n2)c(C)o1 | 5.68 |

| SMILES | cytotoxicity at 10 µM [%] |
| --- | --- |
| COc1ccccc1Oc1ncccc1CNC(=O)C(C)CN (stereo not drawn) | 0.884 |
| COc1cccc(-n2cc(-c3ccnc(N[C@@H](CO)C(C)C)n3)cn2)c1 | -1.15 |
| CCc1ccc2nc(C)cc(C(=O)N[C@@H]3CNC[C@H]3O)c2c1 | -11 |
| COCc1noc(-c2ccc(N(C)Cc3nccs3)nc2)n1 | -1.57 |
| CC(C)Cc1cn(C2CCN(C(C)CC3CC3)CC2)nn1 (stereo not drawn) | -2.9 |
| CCn1c(C2CCCN(Cc3cc(F)ccc3OC)C2)nn(C)c1=O (stereo not drawn) | -4.12 |
| CCCn1ncc(C(=O)N2CCN(C3CCSCC3)CC2)c1C | -148 |
| Cc1ncc(CO)c(CN2CCCC2c2nc3c(C)cccc3[nH]2)c1O (stereo not drawn) | 0.414 |
| NC1CCCc2nc(-c3ccccc3)ncc21 (stereo not drawn) | 4.93 |
| COCCOCC(=O)N1CCC(c2ccccc2F)C1 (stereo not drawn) | -6.45 |
| O=C(CCc1nc(Cl)n[nH]1)N1CCC2(CCCN(CC3CCC3)C2=O)C1 (stereo not drawn) | -5.3 |
| Cc1nc(C(C)C)sc1C(=O)N(C)CCCc1cnn(C)c1 | -4.6 |
| O=C(c1cnccn1)N1CCCC(Cn2cc(C3CCCC3)nn2)C1 (stereo not drawn) | -4.86 |
| O=C1CCC2(CCCN(C(=O)c3ccc[nH]3)C2)CN1Cc1cccnc1 (stereo not drawn) | 9.88 |
| CCN(C)CC(C)Cn1cnc(-c2ccccc2)c1C (stereo not drawn) | -3.06 |
| Cc1cc(N2Cc3cnn(CCO)c3C2)nc(-c2ccccc2O)n1 | -162 |
| O=C(Nc1ccc(-c2nc3c([nH]2)CCNC3)cc1)N1CCCC1 | -4.36 |
| CCOc1ccc(-c2ccc3c(c2)OCO3)cc1C(N)=O | 5.17 |
| Cc1cc(-c2nc(-c3ccccn3)nn2C2CCN(C)CC2)nc(C)n1 | -3.14 |
| CN(CCC(O)c1ccccc1)c1cc(N2CCOCC2)ncn1 (stereo not drawn) | -148 |
| CCNC(=O)c1ccnc(CC2COc3c(cccc3OC)C2)c1 (stereo not drawn) | 0.441 |
| O=C(N[C@H]1COC[C@@H]1N1CCCC1)c1c[nH]nc1C1CCCCC1 | -5.59 |
| CC(C)(C)n1cc(C2=CCN(CCNC(=O)c3ccccc3)CC2)cn1 | -0.262 |

| SMILES | cytotoxicity at 10 µM [%] |
| --- | --- |
| Fc1cnccc1CN1CCC2(CCNCC2)C1 | -123 |
| CC(C)Cc1cc(CNC(=O)C2CCCN(Cc3ccco3)C2)no1 (stereo not drawn) | 3.11 |
| Cc1ccsc1CNC(=O)NC(C)c1ccc2c(c1)CCC(=O)N2 (stereo not drawn) | 5.31 |
| Fc1ccc(-c2nnc(CN3CCCC(Cn4cncn4)C3)o2)cc1 (stereo not drawn) | -4.87 |
| Cc1nc(-c2ccc(Cl)s2)sc1C(=O)NCCCC(N)=O | -5.6 |
| CC(NC(=O)NCCCN1CCc2ccccc2C1)c1nncn1C (stereo not drawn) | -2.6 |
| COc1c(C2CCCN2CC(=O)Nc2cc(C)on2)c(C)nn1C (stereo not drawn) | -1.19 |
| Cc1ccc(NC(=O)NCCCn2nc3ccccn3c2=O)cc1 | -19.1 |
| O=C(COc1ccc(Cl)cc1)N1CCN(c2cnccn2)CC1 | -20.4 |
| Cc1cnc(C(=O)N2CCC(C(=O)c3cc(F)ccc3F)CC2)cn1 | -5.88 |
| Cc1nc(CN2CCCC(NCC(=O)Nc3cccnc3)C2)no1 (stereo not drawn) | 0.0757 |
| Cc1ccc(CN2C[C@H](OCCN(C)C)[C@H]3OCCC[C@H]32)o1 | -146 |
| O=C1CC2(CCN(Cc3cccnc3)C2)CN1c1cccc(F)c1 (stereo not drawn) | -147 |
| O=c1ccc2c(n1Cc1cccnc1)CCN(Cc1ccoc1)CC2 | -140 |
| O=C(Nc1cccc(C(=O)OCC2CCCN2)c1)c1ccoc1 (stereo not drawn) | -3.06 |
| COCc1nn(CC2CC2)c2c1CN(Cc1cccs1)CC2 | 0.994 |
| CCc1ccc(NS(=O)(=O)C=c2[nH]c(=O)n3cccc3c2=O)cc1 | 8.45 |
| Cc1nc(C)c(CC(=O)N2C[C@@H]3CC[C@H]2CN(c2cnccn2)C3)s1 | 10.1 |
| CC(C)c1cc(C(=O)N2C[C@@H]3CC[C@H]2CN(Cc2cscn2)C3)no1 | 1.27 |
| CNc1nc2cn(-c3cccc(OC)c3)c(=O)c-2c[nH]1 | 6.04 |
| CCCn1nccc1NC(=O)CN1CCCC1Cn1nc(C)nc1C (stereo not drawn) | -6.84 |
